In general, inhibition refers to the relative decrease from the control value, in per cent.

These results are taken from PubChem BioAssay.

Calls of active or inactive are those of the source.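 How the source made its calls, unless noted: active means fluorescence slope after compound addition differing from the mean of all screened samples at 99.7% confidence, in either direction; inactive means the rest.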

A short description of test [1]: inhibitors of TNFa-induced NFkB p65 translocation, primary screen, imaging, HUVEC, MLSMR starter and 10KST1 sets (AID 438;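 active means inhibition above 20% together with a positive visual image hit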;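 further: compound added about 3h40 before a 20 min TNFalpha stimulation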;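 on inhibition: signal is the nuclear over cytoplasmic p65 intensity ratio per well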). The settings on record: HUVEC TNFa-induced p65 nuclear translocation; cell count: measured here: nuclei count (cytotoxicity indicator), at 2.08 µM; inhibition: at 2 µM, stronger effect = higher value, 0% TNFa-plus-vehicle, 100% no-TNFa wells.
Test [2] is described as follows: endothelial E-selectin expression blockers – imaging, HUVEC, immunofluorescence, MLSMR starter and 10KST1 sets, primary screen (AID 487;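 active means visually confirmed hit in the image check and inhibition above 20%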;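 on inhibition: signal is fraction of cell area covered by stained E-selectin grains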;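 on nuclei count: 100% = median nuclei count of all wells on the same plate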). As to conditions: HUVEC TNFalpha-induced E-selectin immunofluorescence imaging, at 2 µM; inhibition: stronger effect = higher value; nuclei count: measured here: cell number, toxicity.
A short description of test [3]: Primary imaging screen for DUSP6 inhibitors that restore phospho-Erk in transfected HeLa cells, chemical complementation (AID 609;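 active means compounds giving at least 50% inhibition in the cell-based MKP-3 phosphatase rescue imaging test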;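 on inhibition: phospho-Erk level distribution per well compared with pooled transfected vehicle control wells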). The settings on record: HeLa MKP-3 transfected, phospho-Erk imaging KS statistic, at 10 µM, cells stimulated with TPA for 15 min.
In test [4] the target is Dual specificity protein phosphatase 6 (Homo sapiens) (UniProt Q16828). Described as above. The settings on record: HeLa MKP-3 transfected, phospho-Erk imaging KS statistic; at 10 µM; stronger effect = higher value; cells stimulated with TPA for 15 min.
Chain of Dual specificity protein phosphatase 6 (Homo sapiens) (Q16828 whole entry, looked up): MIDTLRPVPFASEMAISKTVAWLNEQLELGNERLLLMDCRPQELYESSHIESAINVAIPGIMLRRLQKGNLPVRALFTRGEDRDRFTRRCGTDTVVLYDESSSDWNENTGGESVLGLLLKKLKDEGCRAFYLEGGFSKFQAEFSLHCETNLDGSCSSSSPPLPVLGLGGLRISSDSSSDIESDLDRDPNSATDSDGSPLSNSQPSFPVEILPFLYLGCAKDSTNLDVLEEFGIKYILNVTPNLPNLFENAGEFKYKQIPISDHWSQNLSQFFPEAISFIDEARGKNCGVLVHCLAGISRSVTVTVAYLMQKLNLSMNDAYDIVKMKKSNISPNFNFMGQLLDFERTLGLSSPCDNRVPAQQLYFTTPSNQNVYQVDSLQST
Test [5] addresses Voltage-gated potassium channel subunit beta-2 (Rattus norvegicus) (UniProt P62483). Put plainly: inhibitors of rat Kvbeta2 reductase activity – biochemical, NADPH fluorescence, primary screen (AID 622;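 active means fluorescence slope higher than the sample average by over 3 SD, cut at about -0.22 in these data, passing the limit was not always enough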;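 further: slope of raw intensity against log time taken from 70 to 1610 s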). As to conditions: recombinant KvBeta, 4-cyanobenzaldehyde reduction, at 10 µM, stronger effect = higher value.
Test [6] shares this target. Nature of the test: enhancers of rat Kvbeta2 NADPH turnover – biochemical, NADPH fluorescence, primary screen (AID 623;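 active means NADPH fluorescence slope more negative than the mean of all samples by about 3 SD, 99.7% confidence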;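 further: fluorescence intensity change per second fitted from 20 to 320 s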). As to conditions: Recombinant KvBeta, NADPH fluorescence decrease slope, 10 min; at 10 µM; stronger effect = lower value.
For test [7], the target named is Alpha-2C adrenergic receptor (Homo sapiens) (UniProt P18825). Put plainly: compounds altering alpha2C-coupled GIRK flux – cell-based, HEK293 alpha2C/GIRK1/2, thallium flux, primary screen (AID 624).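 Further: slope of fluorescence ratio to pre-addition baseline per second over 15 to 24 s.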 As to conditions: thallium flux BTC fluorescence, at 10 µM, actives lie on both sides.
Chain of Alpha-2C adrenergic receptor (Homo sapiens) (P18825 whole entry, looked up): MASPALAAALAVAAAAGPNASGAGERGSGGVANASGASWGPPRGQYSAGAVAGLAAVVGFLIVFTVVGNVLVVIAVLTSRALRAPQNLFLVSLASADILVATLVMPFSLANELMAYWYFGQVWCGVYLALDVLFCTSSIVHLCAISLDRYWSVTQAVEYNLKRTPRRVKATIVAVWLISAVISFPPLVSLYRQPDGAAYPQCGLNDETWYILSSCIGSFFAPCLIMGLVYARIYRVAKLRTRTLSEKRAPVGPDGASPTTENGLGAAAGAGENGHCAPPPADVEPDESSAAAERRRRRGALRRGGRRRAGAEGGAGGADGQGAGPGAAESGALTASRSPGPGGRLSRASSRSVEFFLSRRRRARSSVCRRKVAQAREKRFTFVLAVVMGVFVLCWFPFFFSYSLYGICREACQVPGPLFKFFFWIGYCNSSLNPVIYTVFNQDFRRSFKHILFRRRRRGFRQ
A short description of test [8]: inhibitors of larval lipid processing in zebrafish, primary screen, whole organism, PED6 fluorescence, gall bladder and intestine (AID 686;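 active means a full or partial loss of lipid-probe fluorescence in the fish gall bladder, intestine or both, judged by eye; inactive means no fluorescence loss, or compound toxic to the fish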;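 further: larvae 5 to 7 days old with five fish per well; signal comes from phospholipase A2 cleavage of quenched PED6 carried via bile; overnight exposure to compound and PED6 before scoring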). As to conditions: Zebrafish larvae PED6 lipid processing, fluorescence scoring; screened at 20 µM (by protocol). In a few lines: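 Also added: quenched phospholipase substrate PED6, 100 nM final, ingested by larvae; System: zebrafish larvae, 5-7 d; Quantity: 5 larvae per well; Compound: 20 µM single dose; Schedule: overnight compound and PED6 incubation; Read-out: visual per-well fluorescence inhibition score; Measured by: By-eye fluorescence microscopy; Medium: E3.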

Test [9] in a line: loss of swimming-algae plug formation – whole organism, Chlamydomonas reinhardtii, WT vs cilia-less mutant, absorbance, 96-well, primary screen (AID 463189;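 active means inhibition at or above 50% relative to wild type and mutant plate controls; inactive means inhibition below 50%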;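 further: 0% = wild type cc124 cells in DMSO and 100% = ciliumless bld1 mutant cells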). The settings on record: Chlamydomonas reinhardtii gravitaxis, OD600 absorbance, 2 days; at 10 µM; stronger effect = higher value.
[10] abbreviates: measured here: cell density z-score.
Setting [11] is: measured here: nuclear c-Myc green intensity z-score.
The mark [12] stands for this setting: measured here: nuclear pErk red intensity z-score, stronger effect = higher value.

Chain of Voltage-gated potassium channel subunit beta-2 (Rattus norvegicus) (P62483 whole entry, looked up): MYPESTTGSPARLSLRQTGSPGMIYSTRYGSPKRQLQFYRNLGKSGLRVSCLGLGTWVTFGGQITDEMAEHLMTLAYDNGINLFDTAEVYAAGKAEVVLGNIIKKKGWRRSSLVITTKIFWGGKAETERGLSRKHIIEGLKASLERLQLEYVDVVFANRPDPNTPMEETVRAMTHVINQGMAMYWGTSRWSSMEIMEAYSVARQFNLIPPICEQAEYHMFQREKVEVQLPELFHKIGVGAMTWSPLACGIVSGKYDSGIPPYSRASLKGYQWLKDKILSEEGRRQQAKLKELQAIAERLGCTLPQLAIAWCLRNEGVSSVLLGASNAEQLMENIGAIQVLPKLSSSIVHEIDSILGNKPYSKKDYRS

As to `Cc1c(/C(O)=C2\C(=O)C(=O)N(CCN(C)C)C2c2cccs2)cnn1-c1ccccc1` (centres undefined), in test [1], the cell count was found to be 544. The inhibition in test [1] was 1.9% (inactive); in [2] it was -68.6% (inactive); in test [4], -5.26% (inactive); in test [9], -16.4% (inactive). This compound showed a nuclei count in test [2] of 127%. The results for the z-score in test [3] (setting [10]), in [3] (setting [11]) and in test [3] (setting [12]) were 1.03, -0.0076 and 0.683, respectively. Besides, the fluorescence slope in test [5] is -0.578 (inactive). For the same compound, the NADPH fluorescence slope in [6] is -3.3e-05 (inactive). Besides, the slope in [7] was 0.00515 (inactive). Besides, in test [8], the call was inactive.

`N#CC12CCCCC1CC1CCCCC1(C#N)N2Cc1ccccn1` (centres undefined): the cell count in [1] was found to be 372. Also, the inhibition in [1] is -4.4% (inactive); in test [2], -22.3% (inactive); in test [4], -3.98% (inactive); in test [9] it was -3.05% (inactive). In addition, the nuclei count in test [2] was 86.1%. Also, the z-score was 0.309 in test [3] (setting [10]), 0.731 in test [3] (setting [11]) and -1.95 in test [3] (setting [12]). Moreover, the fluorescence slope in test [5] was -0.46 (inactive). In test [6], the NADPH fluorescence slope was -0.000337 (inactive). In addition, the slope in [7] was 0.0048 (inactive). Besides, in [8], the call was inactive.

Turning to `COc1cccc(-c2nc(NCc3ccco3)c3ccccc3n2)c1O`, the cell count in test [1] is 550. For the same compound, the inhibition is 3% (inactive) in test [1], -7.1% (inactive) in test [2], -10.5% (inactive) in test [4] and 14.5% (inactive) in test [9]. This compound returned a nuclei count in test [2] of 113%. Besides, the z-score in test [3] (setting [10]) came to 0.234; in test [3] (setting [11]), 1.11; in test [3] (setting [12]), 1.04. For the same compound, the fluorescence slope in test [5] is -0.282 (inactive). In test [6], the NADPH fluorescence slope is -1.4e-05 (inactive). In addition, the slope in [7] is 0.00506 (inactive). The outcome in [8] was inactive.

Turning to `Cc1ccccc1C(=O)c1ccc2c(c1)n(C)c(=O)n2C`, the cell count in test [1] turned out to be 547. In addition, the inhibition in [1] was -22.1% (inactive); in [2], -296% (inactive); in [4], 5.65% (inactive); in [9] it was 0.416% (inactive). This compound came in with a nuclei count in test [2] of 200%. Also, the z-score in test [3] (setting [10]) was 1.43; in [3] (setting [11]), -1.34; in test [3] (setting [12]) it was 1.32. Further, the fluorescence slope in test [5] was -0.512 (inactive). Moreover, the NADPH fluorescence slope in test [6] is -5.8e-05 (inactive). In addition, in test [7], the slope is 0.00384 (inactive). Moreover, the call in test [8] was inactive.

In the case of `CCCOc1ccc(/C(O)=C2/C(=O)C(=O)N(CCCn3ccnc3)C2c2cccs2)cc1` (centres undefined), in test [1], the cell count is 537. Further, the inhibition is -14.3% (inactive) in test [1], -124% (inactive) in test [2], -18.6% (inactive) in test [4] and 0.323% (inactive) in test [9]. For the same compound, the nuclei count in test [2] turned out to be 150%. In addition, the z-score in test [3] (setting [10]) was -0.681; in [3] (setting [11]), -0.103; in test [3] (setting [12]), 0.12. In test [5], the fluorescence slope is -0.495 (inactive). Also, the NADPH fluorescence slope in test [6] is -3.4e-05 (inactive). Besides, in [7], the slope was 0.00501 (inactive). Besides, the result in test [8] was inactive.

In the case of `O=C(CCC(=O)CCN1CCCCC1)CCN1CCCCC1`, the cell count in test [1] was 641. Besides, the inhibition in test [1] is -2.1% (inactive); in [2], 5.3% (inactive); in test [4], 15.1% (inactive); in test [9], 12.4% (inactive). The compound also gave a nuclei count in [2] of 170%. Besides, the z-score is -0.3 in test [3] (setting [10]), 1.66 in test [3] (setting [11]) and 0.253 in test [3] (setting [12]). Besides, the fluorescence slope in [5] was -0.506 (inactive). In test [6], the NADPH fluorescence slope was -0.000129 (inactive). In test [7], the slope is 0.00498 (inactive). Besides, the result in [8] was inactive.

In the case of `Cc1nc2sc3c(c2c(=O)o1)CC(C)(C)OC3`, in test [1], the cell count came to 555. The inhibition in test [1] is -9.6% (inactive); in [2], 23.7% (inactive); in [4], 7.7% (inactive); in test [9] it was -15.1% (inactive). In addition, in test [2], the nuclei count is 115%. The z-score is 0.476 in [3] (setting [10]), 1.45 in test [3] (setting [11]) and -1.12 in test [3] (setting [12]). Further, in [5], the fluorescence slope is -0.461 (inactive). In addition, the NADPH fluorescence slope in test [6] was -1.1e-05 (inactive). Besides, the slope in [7] is 0.0057 (inactive). For the same compound, the result in test [8] was inactive.

Consider `COc1ccc(/C=C/C2=NC(=C\N(C)C)/C(=O)O2)cc1`, for which, in [1], the cell count was found to be 558. In addition, the inhibition in test [1] is 0.1% (inactive); in test [2] it was -26.3% (inactive); in test [4] it was 5.26% (inactive); in test [9], -3.9% (inactive). In [2], the nuclei count is 155%. Further, the results for the z-score in [3] (setting [10]), in [3] (setting [11]) and in test [3] (setting [12]) were -0.557, 0.899 and -1.61, respectively. In addition, the fluorescence slope in [5] was -0.303 (inactive). For the same compound, the NADPH fluorescence slope in test [6] was 4.9e-06 (inactive). Further, the slope in [7] is 0.00517 (inactive). In addition, the outcome in test [8] was inactive.

As to `CN1CCN(c2nc(C(N)=O)cc(-c3ccccc3)n2)CC1`, in test [1], the cell count is 400. Moreover, the inhibition was -6.4% (inactive) in test [1], 14% (inactive) in test [2], 7.83% (inactive) in test [4] and 18.8% (inactive) in [9]. This compound showed a nuclei count in test [2] of 98.8%. Also, the z-score in test [3] (setting [10]) was 1.22; in test [3] (setting [11]), -2.25; in test [3] (setting [12]), 0.112. Besides, in test [5], the fluorescence slope is -0.498 (inactive). Moreover, the NADPH fluorescence slope in test [6] was -3.9e-05 (inactive). Further, the slope in test [7] was 0.00569 (inactive). Also, in test [8], the compound was called inactive.

With `COc1cccc(COc2nc3c(c(=O)n(C)c(=O)n3C)n2C)c1`, in test [1], the cell count was 456. Also, the inhibition is -4.5% (inactive) in test [1], -99.3% (inactive) in test [2], -7.28% (inactive) in [4] and 5.71% (inactive) in test [9]. The compound also gave a nuclei count in test [2] of 164%. The z-score is -0.352 in test [3] (setting [10]), 0.147 in [3] (setting [11]) and -0.806 in test [3] (setting [12]). Further, the fluorescence slope in [5] was -0.325 (inactive). Besides, in test [6], the NADPH fluorescence slope was -1.3e-06 (inactive). In addition, the slope in test [7] is 0.00578 (inactive). For the same compound, in test [8], the compound was classed as inactive.

In the case of `CC(=O)Nc1cnc2ccccc2n1`, in [1], the cell count was determined as 626. Also, the inhibition is -12.5% (inactive) in test [1], 17.9% (inactive) in test [2], -6.06% (inactive) in test [4] and -0.95% (inactive) in test [9]. This compound also displayed a nuclei count in test [2] of 160%. Also, the z-score in [3] (setting [10]) is -0.876; in test [3] (setting [11]), 0.21; in test [3] (setting [12]), 0.164. For the same compound, the fluorescence slope in test [5] was -0.397 (inactive). Also, in test [6], the NADPH fluorescence slope was -5.9e-05 (inactive). Moreover, the slope in test [7] was 0.00508 (inactive). In addition, in test [8], the outcome was “inactive; toxic”.

On to `COc1ccc(OC)c(C(O)c2coc3ccc(O)c(CN4CCOCC4)c23)c1` (centres undefined), for which the cell count in test [1] was found to be 395. Also, the inhibition is -2.4% (inactive) in test [1], -6.2% (inactive) in [2], 1.42% (inactive) in [4] and 36.3% (inactive) in test [9]. In [2], this compound registered a nuclei count of 142%. Further, the values for the z-score in test [3] (setting [10]), in test [3] (setting [11]) and in test [3] (setting [12]) were -0.303, 0.452 and 0.346, respectively. Further, the fluorescence slope in [5] was -0.45 (inactive). The NADPH fluorescence slope in test [6] is -6.9e-05 (inactive). Also, the slope in [7] is 0.00476 (inactive). The call in test [8] was inactive.

On to `Clc1cccc(-c2nn3c(COc4ccccc4)nnc3s2)c1`, for which, in [1], the cell count turned out to be 559. The inhibition in test [1] was -2.3% (inactive); in [2] it was -53% (inactive); in test [4], -9.66% (inactive); in test [9] it was -2.6% (inactive). In test [2], this compound showed a nuclei count of 139%. Moreover, the z-score in test [3] (setting [10]) was 0.34; in test [3] (setting [11]), 0.334; in test [3] (setting [12]), -0.356. For the same compound, the fluorescence slope in test [5] was -0.412 (inactive). For the same compound, the NADPH fluorescence slope in test [6] was -0.000153 (inactive). Moreover, the slope in test [7] is 0.00768 (inactive). Besides, in test [8], the call was inactive.
